# Assay results reported in ChEMBL document CHEMBL4002546, “Evaluation of 7-arylaminopyrazolo[1,5-a]pyrimidines as anti-Plasmodium falciparum, antimalarial, and Pf-dihydroorotate dehydrogenase inhibitors” (Eur J Med Chem, 2017).
# How the values were obtained:
# [1] = tested on: Plasmodium berghei; experiment: (§1) Antimalarial activity against Plasmodium berghei NK65 infected in mouse assessed as reduction in parasitemia at 5 mg/kg, po administered daily for 3 consecutive days starting 24 hrs post inoculum challenge containing parasitized red blood cells measured on day 11 by giemsa staining based microscopic method; assay type: functional
# In short: (§2)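 P. berghei NK65 maintained by weekly blood passage. Mice inoculated i.p. with 1 × 10⁶ infected erythrocytes, randomized after ~24 h into groups of five. Oral dosing at 5 mg/kg once daily for 3 days, freshly diluted in 3% DMSO in RPMI; vehicle and amodiaquine controls. Parasitemia read on Giemsa-stained, methanol-fixed tail-blood thin smears. Inhibition is relative to untreated mice, taken as 100% growth.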
# [2] = Selectivity index, ratio of MLD50 for african green monkey BGM cells to IC50 for chloroquine-resistant Plasmodium falciparum W2 infected in human A+ erythrocytes by [3H]-hypoxanthine incorporation assay; assay type: toxicity, cell-based; conditions: read-out: Selectivity Index
# [3] = tested on: Plasmodium falciparum; experiment: Antiplasmodial activity against chloroquine-resistant Plasmodium falciparum W2 infected in human A+ erythrocytes assessed as inhibition of [3H]-hypoxanthine incorporation after 42 hrs by beta counting method; assay type: functional, cell-based
# In short: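 W2 parasites cultured at 37 °C in A+ human erythrocytes in RPMI 1640 with 10% A+ human serum, under low O2 (3% O2, 5% CO2). Compound dilutions were tested at 1% parasitemia and 1% haematocrit. [3H]-hypoxanthine uptake was read by beta counting after 42 h. IC50 was derived by curve fitting relative to drug-free controls.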
# [4] = tested on: Plasmodium berghei; experiment: as §1, with “7” for “11”; assay type: functional; in short: as §2
# [5] = tested on: Plasmodium falciparum; experiment: Antiplasmodial activity against chloroquine-resistant Plasmodium falciparum W2 infected in human A+ erythrocytes after 48 hrs by SYBR Green based fluorescence assay; assay type: functional, cell-based; conditions: W2, 48 h
# In short: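 W2 parasites kept at 37 °C in A+ human red cells in RPMI 1640 with 10% A+ human serum, under 3% O2/5% CO2/91% N2. Serial dilutions were run at 0.5% parasitemia and 2% haematocrit for 48 h at 37 °C. Cells were lysed in Tris/EDTA/saponin/Triton buffer with SYBR Safe for 30 min in the dark, then read at ex 485/em 535 nm. IC50 was curve-fitted against drug-free controls.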
# [6] = tested on: Plasmodium berghei; experiment: as §1, with “5” for “11”; assay type: functional; in short: as §2
# [7] = tested on: Plasmodium falciparum; experiment: Inhibition of N-terminally truncated Plasmodium falciparum SUMO-tagged DHODH (159 to 569 residues) expressed in Escherichia coli BL21(DE3) assessed as residual activity at 50 uM using L-dihydroorotate as substrate by DCIP-based colorimetric assay relative to control
# In short: (§3)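 Recombinant PfDHODH expressed in E. coli BL21(DE3) from a SUMO-His construct, IPTG-induced. Purified by Ni-NTA, then ULP1 tag cleavage, then size exclusion. Activity measured as continuous DCIP reduction at 600 nm over 60 s at 25 °C. Reaction: 50 mM Tris pH 8.15, 150 mM KCl, 0.1% Triton X-100, 1 mM L-dihydroorotate, 100 µM CoQ₀, 60 µM DCIP, 50 nM enzyme. Four replicates per concentration; activity relative to no-inhibitor control. IC50 from nonlinear fit.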
# [8] = Cytotoxicity against African green monkey BGM cells assessed as lethality after 24 hrs by neutral red dye based assay; assay type: cell-based; conditions: chlorocebus aethiops, read-out: MLD50
# In short: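 BGM monkey kidney cells grown in RPMI 1640 with 10% heat-inactivated foetal serum and gentamicin. Cells were seeded at 1 × 10⁵ cells/mL and left 18 h to adhere. Compounds were added across a 1000–1 dilution range for 24 h at 37 °C in 5% CO2. Cells took up neutral red for 2 h, were fixed with formaldehyde/CaCl2 and extracted with alcohol-acetic acid, then read at A540. Viability is % of untreated cells; MLD50 was calculated from this.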
# [9] = Selectivity index, ratio of MLD50 for african green monkey BGM cells to IC50 for chloroquine-resistant Plasmodium falciparum W2 infected in human A+ erythrocytes by SYBR Green based fluorescence assay; assay type: toxicity, cell-based
# [10] = Solubility of the compound at >100 uM; assay type: physicochemical
# [11] = target: Dihydroorotate dehydrogenase (quinone), mitochondrial (Homo sapiens) (UniProt Q02127); experiment: Inhibition of recombinant human DHODH assessed as residual activity at 50 uM using L-dihydroorotate as substrate by DCIP-based colorimetric assay relative to control
# Dihydroorotate dehydrogenase (quinone), mitochondrial (Homo sapiens), sequence (Q02127 whole entry): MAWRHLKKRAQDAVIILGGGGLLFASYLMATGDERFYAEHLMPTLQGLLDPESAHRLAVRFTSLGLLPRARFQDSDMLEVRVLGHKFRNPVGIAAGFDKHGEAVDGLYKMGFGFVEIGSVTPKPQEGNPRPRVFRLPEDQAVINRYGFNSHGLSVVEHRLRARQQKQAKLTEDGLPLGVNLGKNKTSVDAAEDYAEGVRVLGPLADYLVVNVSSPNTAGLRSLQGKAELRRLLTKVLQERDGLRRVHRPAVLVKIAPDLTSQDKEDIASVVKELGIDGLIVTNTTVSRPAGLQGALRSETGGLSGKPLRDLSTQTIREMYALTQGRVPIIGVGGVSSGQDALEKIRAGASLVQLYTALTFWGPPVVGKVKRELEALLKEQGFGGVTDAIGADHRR
# In short: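 Recombinant human DHODH at 20 nM final, in 50 mM Tris pH 8.15 with 150 mM KCl and 0.1% Triton X-100. Substrate was 1 mM L-dihydroorotate, with CoQ0 as acceptor and DCIP as dye. DCIP reduction was followed at 610 nm for 60 s at 25 °C, against a no-enzyme reference. Four replicates per concentration; activity is % of the uninhibited control.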
# [12] = tested on: Plasmodium berghei; experiment: as §1, with “9” for “11”; assay type: functional; in short: as §2
# [13] = Inhibition of N-terminally truncated Plasmodium falciparum SUMO-tagged DHODH (159 to 569 residues) expressed in Escherichia coli BL21(DE3) using L-dihydroorotate as substrate by DCIP-based colorimetric assay; in short: as §3
# [14] = Selectivity index, ratio of MLD50 for african green monkey BGM cells to IC50 for chloroquine-resistant Plasmodium falciparum W2 infected in human A+ erythrocytes by HRP2 ELISA assay; assay type: toxicity, cell-based; conditions: read-out: Selectivity Index
# [15] = tested on: Plasmodium falciparum; experiment: Antiplasmodial activity against chloroquine-resistant Plasmodium falciparum W2 infected in human A+ erythrocytes by HRP2 detection based ELISA; assay type: functional, cell-based
# In short: (§4)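 W2 blood-stage culture in A+ human erythrocytes in RPMI 1640 with 10% A+ human serum at 37 °C, under 3% O2/5% CO2. Growth was read with monoclonal antibodies against histidine- and alanine-rich protein II (HRPII). IC50 was estimated by curve fitting against drug-free controls.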
# [16] = tested on: Plasmodium falciparum; experiment: Antiplasmodial activity against chloroquine-resistant/mefloquine-sensitive Plasmodium falciparum W2 infected in human A+ erythrocytes assessed as inhibition of parasite growth by HRP2 detection based assay; assay type: functional, cell-based; in short: as §4
Structure (SMILES),inhibition in vivo at 5 mg/kg [1] [%],selectivity ratio [2],IC50 [3] [µM],inhibition in vivo at 5 mg/kg [4] [%],IC50 [5] [µM],inhibition in vivo at 5 mg/kg [6] [%],Activity [7] [%],CC50 at 24 h [8] [µM],selectivity ratio [9],solubility [10],Activity [11] [%],inhibition in vivo at 5 mg/kg [12] [%],IC50 [13] [µM],selectivity ratio [14],IC50 [15] [µM],IC50 [16] [µM]
Cc1cc2nc(C(F)(F)F)cc(Nc3ccc4ccccc4c3)n2n1,29,234,10,1,10,25,60,2340,234,Insoluble,101,4,0.16,,,
Cc1cc(Nc2ccc3ccccc3c2)n2nc(C(F)(F)F)nc2n1,,18.5,,,,,37,425,,,,,0.7,18.5,,
COc1cc(Nc2cc(C(F)(F)F)nc3cc(C)nn23)cc(OC)c1,,> 330,8.6,,8.6,,77,> 2840,> 330,Insoluble,104,,,,,
Cc1cc(Nc2ccccc2C(F)(F)F)n2nc(C(F)(F)F)cc2n1,,4.6,50,,,,48,228,,,93,,,5.1,44.4,
Cc1cc(Nc2ccc(C(F)(F)F)cc2)n2nc(C(F)(F)F)cc2n1,,2.3,47.2,,,,33,108,,,95,,> 100,3.5,30.6,
CCN(CC)Cc1cc(Nc2ccnc3cc(Cl)ccc23)ccc1O [AMODIAQUINE],100,,0.006,100,0.006,100,79,,,,,100,> 400,,,
COc1cc(Nc2cc(C)nc3cc(C)nn23)cc(OC)c1,,7,26.8,,,,42,188,,,80,,> 400,8.7,21.5,
Cc1cc2nc(C(F)(F)F)cc(Nc3ccccc3)n2n1,,15.2,17.1,,17.1,,77,261,15.2,Insoluble,122,,,,,
COc1ccc(Nc2cc(C)nc3nc(C(F)(F)F)nn23)cc1,,,,,,,,,,,,,,,,0.4
CCN(CC)CCCC(C)Nc1cc(C)nc2nc(C(F)(F)F)nn12 (configuration not stated),,,,,,,,,,,,,,,,39
Cc1cc(Nc2ccc(C(F)(F)F)cc2)n2nc(C)cc2n1,,5.4,15.7,,,,34.3,85,,,88,,24,10,8.5,
FC(F)(F)c1cc(Nc2cc(Cl)cc(Cl)c2)n2nc(C(F)(F)F)nc2n1,,,,,,,,,,,,,,,,12.3
Cc1cc(Nc2ccc3ccccc3c2)n2nc(C(F)(F)F)cc2n1,59,468,1.2,61,1.2,50,67.5,561,468,Insoluble,56.8,47,6,,,
Cc1cc(Nc2ccc(Cl)cc2)n2nc(C)cc2n1,,22,25.7,,,,74,566,,,95,,,24.1,23.5,
Cc1cc(Nc2ccc3ccccc3c2)n2nc(C)cc2n1,65,79.6,5.1,40,5.1,50,41,406,79.6,Insoluble,71.9,53,4,,,
COc1cc(Nc2cc(C)nc3cc(C(F)(F)F)nn23)cc(OC)c1,,,> 142,,,,57,256,,,95,,> 400,,> 142,
Cc1cc(Nc2ccccc2)n2nc(C(F)(F)F)cc2n1,,,> 171,,,,88,856,,,113,,,,> 171,
Cc1cc(Nc2ccccc2C(F)(F)F)n2nc(C)cc2n1,,2.5,42.5,,,,94,105,,,96,,,2.1,49,
Cc1cc(Nc2ccc(Cl)cc2)n2nc(C(F)(F)F)cc2n1,,1.3,50.3,,,,52,67.5,,,121,,23,1,67.5,
Cc1cc(Nc2ccccc2)n2nc(C)cc2n1,,4.7,67.2,,,,66,315,,,104,,,3.4,92.4,
